# Test system: Gastrin/cholecystokinin type B receptor (Cavia porcellus)
# Experiment: Displacement of [125I]BH-CCK8 from CCK2 receptor in Hartley guinea pig cerebral cortex at 30 uM
row,Activity [%],SMILES
1,31,CSCC[C@H](NC(=O)c1ccccc1NC(=O)c1cc2ccccc2[nH]1)C(=O)O
2,< 20,CCCCCN(CCCCC)C(=O)C(Cc1ccccc1)NC(=O)c1ccccc1NC(=O)c1cc2ccccc2[nH]1 (stereo unspecified)
3,< 20,O=C(O)CCCNC(=O)c1ccccc1NC(=O)c1cc2ccccc2[nH]1
4,< 20,O=C(O)CCNC(=O)c1ccccc1NC(=O)c1cc2ccccc2[nH]1
5,< 20,CCOC(=O)C(Cc1ccccc1)NC(=O)c1ccccc1NC(=O)c1cc2ccccc2[nH]1 (racemic)

# Test system: Gastrin/cholecystokinin type B receptor (Cavia porcellus)
# Experiment: Displacement of [125I]BH-CCK8 from CCK2 receptor in Hartley guinea pig cerebral cortex at 1 uM
row,Activity [%],SMILES
1,< 20,O=C(O)CC(NC(=O)c1ccccc1NC(=O)c1cc2ccccc2[nH]1)C(=O)O (racemic)

# Test system: Gastrin/cholecystokinin type B receptor (Cavia porcellus)
# Experiment: Displacement of [125I]BH-CCK8 from CCK2 receptor in Hartley guinea pig cerebral cortex at 10 uM
row,Activity [%],SMILES
1,< 20,CSCCC(NC(=O)c1ccccc1NC(=O)c1cc2ccccc2[nH]1)C(=O)O (stereo unspecified)
2,< 20,O=C(Nc1ccccc1C(=O)NCCc1c[nH]c2ccccc12)c1cc2ccccc2[nH]1
3,< 20,O=C(Nc1ccccc1C(=O)NCCc1ccccc1)c1cc2ccccc2[nH]1
4,< 20,CC(NC(=O)c1ccccc1NC(=O)c1cc2ccccc2[nH]1)C(=O)O (racemic)
5,< 20,CC(Cc1ccccc1)NC(=O)c1ccccc1NC(=O)c1cc2ccccc2[nH]1 (racemic)
6,< 20,NC(=O)C(Cc1ccccc1)NC(=O)c1ccccc1NC(=O)c1cc2ccccc2[nH]1 (racemic)
7,< 20,O=C(Nc1ccccc1C(=O)NC(Cc1ccc(OCc2ccccc2)cc1)C(=O)O)c1cc2ccccc2[nH]1 (racemic)
8,< 20,CSCCC(NC(=O)c1ccccc1NC(=O)c1cc2ccccc2n1C)C(=O)O (racemic)
9,< 20,O=C(O)CCC(NC(=O)c1ccccc1NC(=O)c1cc2ccccc2[nH]1)C(=O)O (racemic)

# Molecular target: Gastrin/cholecystokinin type B receptor (Cavia porcellus, UniProt H0VZC5)
# Sequence (H0VZC5 1-426): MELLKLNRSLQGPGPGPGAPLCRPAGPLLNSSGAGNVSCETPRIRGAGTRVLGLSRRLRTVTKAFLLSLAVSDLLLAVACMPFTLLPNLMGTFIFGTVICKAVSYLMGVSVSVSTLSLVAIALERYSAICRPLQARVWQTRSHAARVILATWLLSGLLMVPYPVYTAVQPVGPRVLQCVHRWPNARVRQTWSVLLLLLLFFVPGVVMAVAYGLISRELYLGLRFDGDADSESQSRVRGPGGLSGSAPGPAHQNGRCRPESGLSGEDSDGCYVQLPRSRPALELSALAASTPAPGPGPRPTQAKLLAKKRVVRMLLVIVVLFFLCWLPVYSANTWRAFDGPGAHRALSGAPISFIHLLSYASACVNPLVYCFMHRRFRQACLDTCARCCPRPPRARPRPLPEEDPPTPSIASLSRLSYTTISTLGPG
# Experiment: Displacement of [125I]BH-CCK8 from CCK2 receptor in Hartley guinea pig cerebral cortex
row,IC50 [nM],SMILES
1,16400,O=C(Nc1ccccc1C(=O)NC(Cc1ccccc1)C(=O)O)c1cc2ccccc2[nH]1 (stereo unspecified)
2,14700,CC(C)C[C@@H](NC(=O)c1ccccc1NC(=O)c1cc2ccccc2[nH]1)C(=O)O
3,11400,CSCC[C@@H](NC(=O)c1ccccc1NC(=O)c1cc2ccccc2[nH]1)C(=O)O
4,16900,O=C(O)CC(Cc1ccccc1)NC(=O)c1ccccc1NC(=O)c1cc2ccccc2[nH]1 (racemic)

# Molecular target: T1, Cholecystokinin receptor type A (Rattus norvegicus, UniProt P30551)
# T1 sequence (P30551 whole entry): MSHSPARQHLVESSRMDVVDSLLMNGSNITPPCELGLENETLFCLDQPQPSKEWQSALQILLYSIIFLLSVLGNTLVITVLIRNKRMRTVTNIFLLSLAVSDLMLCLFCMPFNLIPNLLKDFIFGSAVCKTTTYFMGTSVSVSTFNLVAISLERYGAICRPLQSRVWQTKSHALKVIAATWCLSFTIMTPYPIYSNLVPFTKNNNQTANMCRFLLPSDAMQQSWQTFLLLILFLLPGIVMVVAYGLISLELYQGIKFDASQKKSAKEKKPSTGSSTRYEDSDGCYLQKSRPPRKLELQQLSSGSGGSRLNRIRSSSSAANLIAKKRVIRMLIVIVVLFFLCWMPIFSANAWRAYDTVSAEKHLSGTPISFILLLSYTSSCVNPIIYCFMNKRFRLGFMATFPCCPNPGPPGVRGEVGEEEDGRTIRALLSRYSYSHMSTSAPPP
# Experiment: Displacement of [125I]BH-CCK8 from CCK1 receptor in Sprague-Dawley rat pancreatic acinar cells
# How it was run: (§1)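 Pancreatic acini were obtained by enzymatic digestion from male Sprague Dawley rats fasted 18–24 h with water allowed. Cells were incubated with 25 pM (final) [125I]BH-CCK-8 and competitors at 37 °C for 30 min with shaking. The reaction was stopped with ice-cold Hepes-Ringer (1% BSA, soybean trypsin inhibitor, pH 7.4), then centrifuged 5 min at 12,500g, and pellet radioactivity was measured.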
row,IC50 [nM],SMILES
1,197,O=C(Nc1ccccc1C(=O)NC(Cc1ccccc1)C(=O)O)c1cc2ccccc2[nH]1 (stereo unspecified)
2,46,CC(C)C[C@@H](NC(=O)c1ccccc1NC(=O)c1cc2ccccc2[nH]1)C(=O)O
3,2750,CSCC[C@H](NC(=O)c1ccccc1NC(=O)c1cc2ccccc2[nH]1)C(=O)O
4,27,CSCC[C@@H](NC(=O)c1ccccc1NC(=O)c1cc2ccccc2[nH]1)C(=O)O
5,52,CSCCC(NC(=O)c1ccccc1NC(=O)c1cc2ccccc2[nH]1)C(=O)O (stereo unspecified)
6,5520,O=C(O)CNC(=O)c1ccccc1NC(=O)c1cc2ccccc2[nH]1
7,3240,CC(NC(=O)c1ccccc1NC(=O)c1cc2ccccc2[nH]1)C(=O)O (racemic)
8,3150,CC(Cc1ccccc1)NC(=O)c1ccccc1NC(=O)c1cc2ccccc2[nH]1 (racemic)
9,445,O=C(Nc1ccccc1C(=O)NC(Cc1c[nH]c2ccccc12)C(=O)O)c1cc2ccccc2[nH]1 (racemic)
10,2070,O=C(Nc1ccccc1C(=O)NC(Cc1ccc(O)cc1)C(=O)O)c1cc2ccccc2[nH]1 (racemic)
11,8530,NC(=O)C(Cc1ccccc1)NC(=O)c1ccccc1NC(=O)c1cc2ccccc2[nH]1 (racemic)
12,1160,O=C(Nc1ccccc1C(=O)NC(Cc1ccc(OCc2ccccc2)cc1)C(=O)O)c1cc2ccccc2[nH]1 (racemic)
13,288,CC(C)C(NC(=O)c1ccccc1NC(=O)c1cc2ccccc2[nH]1)C(=O)O (racemic)
14,83,CC(C)CC(NC(=O)c1ccccc1NC(=O)c1cc2ccccc2[nH]1)C(=O)O (racemic)
15,92,CSCCC(NC(=O)c1ccccc1NC(=O)c1cc2ccccc2n1C)C(=O)O (racemic)

# Molecular target: T2, Cholecystokinin receptor type A (Rattus norvegicus) (UniProt P30551)
# T2 sequence (whole entry): T1 sequence (P30551 whole entry)
# Experiment: Displacement of [125I]BH-CCK8 from CCK1 receptor in Sprague-Dawley rat pancreatic acinar cells at 3 uM
# How it was run: as §1
row,Activity [%],SMILES
1,< 20,CCCCCN(CCCCC)C(=O)C(Cc1ccccc1)NC(=O)c1ccccc1NC(=O)c1cc2ccccc2[nH]1 (stereo unspecified)
2,< 20,O=C(Nc1ccccc1C(=O)NCCc1c[nH]c2ccccc12)c1cc2ccccc2[nH]1
3,< 20,O=C(Nc1ccccc1C(=O)NCCc1ccccc1)c1cc2ccccc2[nH]1
4,< 20,O=C(O)CCCNC(=O)c1ccccc1NC(=O)c1cc2ccccc2[nH]1
5,< 20,O=C(O)CCNC(=O)c1ccccc1NC(=O)c1cc2ccccc2[nH]1
6,20,CCOC(=O)C(Cc1ccccc1)NC(=O)c1ccccc1NC(=O)c1cc2ccccc2[nH]1 (racemic)
7,32,O=C(Nc1ccccc1C(=O)NC(CO)Cc1ccccc1)c1cc2ccccc2[nH]1 (racemic)

# Molecular target: T2, Cholecystokinin receptor type A (Rattus norvegicus)
# Experiment: Displacement of [125I]BH-CCK8 from CCK1 receptor in Sprague-Dawley rat pancreatic acinar cells at 10 uM
# How it was run: as §1
row,Activity [%],SMILES
1,25,O=C(O)CC(Cc1ccccc1)NC(=O)c1ccccc1NC(=O)c1cc2ccccc2[nH]1 (racemic)
2,< 20,O=C(O)CC(NC(=O)c1ccccc1NC(=O)c1cc2ccccc2[nH]1)C(=O)O (racemic)
3,< 20,O=C(O)CCC(NC(=O)c1ccccc1NC(=O)c1cc2ccccc2[nH]1)C(=O)O (racemic)

# Molecular target: T3, Cholecystokinin receptor type A (Cavia porcellus) (UniProt Q63931)
# T3 sequence (whole entry): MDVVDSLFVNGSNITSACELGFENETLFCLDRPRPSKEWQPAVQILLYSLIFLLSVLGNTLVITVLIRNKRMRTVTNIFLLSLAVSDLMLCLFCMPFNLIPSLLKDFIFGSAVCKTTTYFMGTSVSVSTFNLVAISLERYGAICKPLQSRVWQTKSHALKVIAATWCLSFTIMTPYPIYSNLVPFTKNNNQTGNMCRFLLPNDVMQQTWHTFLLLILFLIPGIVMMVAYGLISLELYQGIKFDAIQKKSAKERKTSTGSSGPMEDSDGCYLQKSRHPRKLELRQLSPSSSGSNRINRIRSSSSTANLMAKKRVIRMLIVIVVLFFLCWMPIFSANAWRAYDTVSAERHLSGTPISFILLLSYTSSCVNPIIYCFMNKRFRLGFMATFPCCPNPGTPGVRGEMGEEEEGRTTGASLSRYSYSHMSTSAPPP
# Experiment: Antagonist activity against CCK1 receptor in Hartley guinea pig gallbladder assessed as inhibition of CCK-8- stimulated contraction at 1 uM
# Type: functional
# How it was run: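 Circular smooth-muscle strips (about 3 × 15 mm) hung in organ baths of Krebs–Henseleit at 32 °C, gassed 95% O2–5% CO2, and equilibrated 60 min with washes every 15 min. Antagonist or vehicle was applied 5 min before a submaximal (70–80%) CCK-8 concentration. Isometric contraction was recorded and activity expressed as percent inhibition of agonist contraction.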
row,inhibition [%],SMILES
1,100,CSCCC(NC(=O)c1ccccc1NC(=O)c1cc2ccccc2[nH]1)C(=O)O (stereo unspecified)
2,100,CC(C)CC(NC(=O)c1ccccc1NC(=O)c1cc2ccccc2[nH]1)C(=O)O (racemic)

# Source: ChEMBL document CHEMBL1153940, “Anthranilic acid based CCK1 receptor antagonists: blocking the receptor with the same 'words' of the endogenous ligand” (Bioorg Med Chem, 2009)
